The target in test [1] is T1, Amine oxidase [flavin-containing] A (Homo sapiens, UniProt P21397).
T1 sequence (P21397 whole entry): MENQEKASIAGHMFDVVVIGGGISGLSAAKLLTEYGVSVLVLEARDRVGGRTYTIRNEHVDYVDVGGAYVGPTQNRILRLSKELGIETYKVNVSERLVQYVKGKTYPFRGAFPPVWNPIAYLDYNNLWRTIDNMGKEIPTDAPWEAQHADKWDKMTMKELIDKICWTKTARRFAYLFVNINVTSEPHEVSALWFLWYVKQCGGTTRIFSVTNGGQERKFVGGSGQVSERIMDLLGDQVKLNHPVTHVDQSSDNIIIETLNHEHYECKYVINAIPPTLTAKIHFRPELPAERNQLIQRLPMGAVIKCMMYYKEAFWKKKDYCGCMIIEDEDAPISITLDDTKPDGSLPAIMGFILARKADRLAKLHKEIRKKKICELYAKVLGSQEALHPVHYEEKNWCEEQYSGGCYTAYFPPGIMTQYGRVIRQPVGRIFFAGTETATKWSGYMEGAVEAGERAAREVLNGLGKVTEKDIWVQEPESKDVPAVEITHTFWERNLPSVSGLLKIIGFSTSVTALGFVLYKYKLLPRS
In words: Reversible inhibition of human recombinant MAO-A expressed in baculovirus infected […] insect cells at 300 nM after 1 hr by centrifugation-ultrafiltration method. The procedure, abridged: (§1)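 Recombinant hMAO-A (baculovirus-infected BTI insect cells) preincubated with a single inhibitor concentration in 0.05 M sodium phosphate, pH 7.4, 1 h at 37°C. One aliquot kept at 4°C unwashed. Remainder ultrafiltered (30 kDa membrane, 9000x g, 20 min, 4°C), resuspended and spun twice more. Activity by Amplex Red/HRP H2O2 fluorescence. Percent inhibition vs vehicle controls, with and without washing.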

Test [2] has as its target T1, Amine oxidase [flavin-containing] A. In words: Reversible inhibition of human recombinant MAO-A expressed in baculovirus infected […] insect cells at 300 nM incubated for 1 hr followed by compound washout by centrifugation-ultrafiltration method. The procedure, abridged:
as §1

Regarding `O=C(NCCN1CCOCC1)c1ccc(Cl)cc1` [MOCLOBEMIDE], the inhibition (usually how much of the control response was suppressed) at 0.3 µM stood at 89% in test [1] and 9.56% in test [2].
